Screens: PubChem, Johns Hopkins Ion Channel Center
TRPC6 inhibitor: mouse TRPC6 channel inhibition | HEK293-TRPC6, membrane potential dye, ACh-evoked depolarization; active compounds read low | AID 2553 | 1.1% of 310,000 active | Q61143 | B-score at 10 µM;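 active means B-score under library mean minus 3 SD, initial fluorescence not abnormally high, positive integrated signal ratio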;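 further: B-score derived from integrated fluorescence ratio over the kinetic read; more negative B-score means stronger inhibition of depolarization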
TRPC6 activator: activators of mouse TRPC6 channel | Q61143 | HEK293-TRPC6 membrane potential dye fluorescence; active compounds read high | B-score at 10 µM | 0.13% of 310,000 active;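 active means B-score of the integrated fluorescence ratio above library mean plus 3 SD, and starting fluorescence ratio within library mean plus 5 SD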;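 further: higher score means more depolarization so channel activation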
TRPC4 block: TRPC4 (mouse) channel inhibition; HEK293 TRPC4beta/mu-opioid, DAMGO-evoked Fluo4 calcium flux; active compounds read low; 0.39% of 300,000 active; B-score at 10 µM; Q9QUQ5;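 active means B-score over 3 SD under the library average, no early fluorescence shift, positive overall ratio signal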
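Assay system – HEK293 line stably carrying TRPC4beta and mu-opioid receptor · Doses – single dose · Detection – Fluo4 calcium-dye fluorescence, kinetic read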
TRPC4 act: activators of mouse TRPC4 channel; HEK293 TRPC4beta/mu-opioid, Fluo4 calcium fluorescence; active compounds read high; B-score at 10 µM; 0.49% of 310,000 active; Q9QUQ5;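 active means B-score above 5 SD of library B-scores, and initial fluorescence ratio not above library mean plus 5 SD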;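 further: positive B-score marks a calcium rise read as TRPC4 activation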
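Material: TRPC4beta and mu-opioid receptor HEK293 stable cells | Incubation: 45 min room-temperature Fluo4 loading, 110 s read | Detection: Kinetic Fluo4 calcium fluorescence | Measure: Integrated baseline-normalised fluorescence ratio, converted to per-well B score | Benchmarks: Low control buffer alone, high control maximal DAMGO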
TRPC4 PAM: TRPC4 (mouse) allosteric potentiation. Q9QUQ5. HEK293 TRPC4beta/mu-opioid, DAMGO EC20, Fluo-4 Ca2+ flux; active compounds read high. B-score at 10 µM. 0.42% of 310,000 active;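 active means B-score of calcium response area above 5 SD of library B-scores, with initial fluorescence ratio within 5 SD of library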;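 further: B-score of integrated fluorescence ratio over time as area under calcium response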
Starred values were filed as active, the others as inactive. This is a sample that favours compounds with a hit; in the whole collection about 2.3% have one here.

Results for Cc1ccc2c(c1)N(C(=O)CCC(=O)NCc1cccc(Cl)c1)CC(C)O2 (stereo not drawn) ?
TRPC6 inhibitor: inactive; TRPC6 activator: inactive; TRPC4 block: -7*; TRPC4 act: inactive; TRPC4 PAM: inactive

What do the screens show for `Cc1ccc(N2CCN(CCCCN3C(=O)C4CCCN4C3=O)CC2)cc1` (stereo not drawn)?
TRPC6 inhibitor: inactive; TRPC6 activator: inactive; TRPC4 block: inactive; TRPC4 act: inactive; TRPC4 PAM: inactive

How did Cc1ccn2c(CNCCCn3cccn3)c(C(=O)N3CCCCCC3)nc2c1 do in these assays?
TRPC6 inhibitor: inactive; TRPC6 activator: inactive; TRPC4 block: -7*; TRPC4 act: inactive; TRPC4 PAM: inactive

Results for Cc1ccc(-c2csc(N(CCCN(C)C)C(=O)c3ccco3)n2)cc1 ?
TRPC6 inhibitor: inactive; TRPC6 activator: inactive; TRPC4 block: -6*; TRPC4 act: inactive; TRPC4 PAM: inactive

What do the screens show for `CCOC(=O)C1(CCCc2ccccc2)CCN(Cc2cn(CC)nc2C)CC1`?
TRPC6 inhibitor: inactive; TRPC6 activator: inactive; TRPC4 block: inactive; TRPC4 act: 124*; TRPC4 PAM: inactive

What do the screens show for `O=C(Cc1cccs1)NCCS(=O)(=O)N1CCN(c2cccc(Cl)c2)CC1`?
TRPC6 inhibitor: inactive; TRPC6 activator: inactive; TRPC4 block: inactive; TRPC4 act: inactive; TRPC4 PAM: inactive

How did CCCSc1nnc(NC(=O)c2sc3nc(-c4cccs4)ccc3c2N)s1 do in these assays?
TRPC6 inhibitor: inactive; TRPC6 activator: inactive; TRPC4 block: inactive; TRPC4 act: inactive; TRPC4 PAM: inactive

How did O=C(NC1CCCN(Cc2ccc(Cl)cc2)C1)c1ccoc1 (stereo not drawn) do in these assays?
TRPC6 inhibitor: inactive; TRPC6 activator: inactive; TRPC4 block: inactive; TRPC4 act: 43*; TRPC4 PAM: inactive

What do the screens show for `CCN(CC)CCNC(=O)Cn1nc(Cc2ccccc2)c2ccccc2c1=O`?
TRPC6 inhibitor: inactive; TRPC6 activator: inactive; TRPC4 block: inactive; TRPC4 act: inactive; TRPC4 PAM: inactive

How did Cc1ccc2c(c1)N(CC(=O)N1CCN(C3CCCCC3)CC1)C(=O)CO2 do in these assays?
TRPC6 inhibitor: inactive; TRPC6 activator: inactive; TRPC4 block: inactive; TRPC4 act: inactive; TRPC4 PAM: 10*

How did CCc1cc(C(c2cccc(OC)c2)N2CCOCC2)c(NC(=O)c2ccccc2)s1 (stereo not drawn) do in these assays?
TRPC6 inhibitor: inactive; TRPC6 activator: inactive; TRPC4 block: -6*; TRPC4 act: inactive; TRPC4 PAM: inactive

Results for CN(C)S(=O)(=O)c1cccc(COC(=O)Cc2c(F)cccc2Cl)c1 ?
TRPC6 inhibitor: inactive; TRPC6 activator: inactive; TRPC4 block: inactive; TRPC4 act: inactive; TRPC4 PAM: inactive

How did CCOC(=O)C1(CCOc2ccccc2)CCN(Cc2cccs2)CC1 do in these assays?
TRPC6 inhibitor: inactive; TRPC6 activator: inactive; TRPC4 block: -5*; TRPC4 act: inactive; TRPC4 PAM: inactive

Results for O=C(Cn1c(C(F)(F)F)nc2ccccc21)N=Nc1c(O)[nH]c2ccc(Br)cc12 ?
TRPC6 inhibitor: inactive; TRPC6 activator: inactive; TRPC4 block: inactive; TRPC4 act: inactive; TRPC4 PAM: inactive

How did O=S(=O)(Nc1ncccn1)c1ccc(NS(=O)(=O)c2cc(Cl)ccc2Cl)cc1 do in these assays?
TRPC6 inhibitor: inactive; TRPC6 activator: inactive; TRPC4 block: inactive; TRPC4 act: inactive; TRPC4 PAM: inactive

How did Cc1nc(Cl)c(Cl)n1CCOc1ccccc1 do in these assays?
TRPC6 inhibitor: inactive; TRPC6 activator: inactive; TRPC4 block: -8*; TRPC4 act: inactive; TRPC4 PAM: inactive

Results for CCOc1ccc(S(=O)(=O)NC(C)(C)C)cc1-c1nc2c(C(C)(C)C)nn(C)c2c(=O)[nH]1 ?
TRPC6 inhibitor: inactive; TRPC6 activator: inactive; TRPC4 block: inactive; TRPC4 act: inactive; TRPC4 PAM: 11*

How did Cc1ccc2[nH]c(C(=O)NCCN3CCCC3)cc2c1 do in these assays?
TRPC6 inhibitor: inactive; TRPC6 activator: inactive; TRPC4 block: inactive; TRPC4 act: 56*; TRPC4 PAM: inactive

How did C[C@@H](C(=O)NCc1c(F)cccc1Cl)N1C(=O)N2CCc3c([nH]c4ccccc34)[C@@]2(C)C1=O do in these assays?
TRPC6 inhibitor: inactive; TRPC6 activator: inactive; TRPC4 block: inactive; TRPC4 act: inactive; TRPC4 PAM: inactive

Results for Cc1sc2ncnc(N(C)CCc3ccccn3)c2c1C ?
TRPC6 inhibitor: inactive; TRPC6 activator: inactive; TRPC4 block: inactive; TRPC4 act: 80*; TRPC4 PAM: inactive

How did CCOC(=O)N1CCN(S(=O)(=O)c2ccc(C(=O)NNc3nc4c(C)cccc4s3)cc2)CC1 do in these assays?
TRPC6 inhibitor: inactive; TRPC6 activator: inactive; TRPC4 block: inactive; TRPC4 act: inactive; TRPC4 PAM: inactive

What do the screens show for `COc1ccc(C2CC2/C(=N/O)c2ccccn2)cc1` (stereo not drawn)?
TRPC6 inhibitor: inactive; TRPC6 activator: inactive; TRPC4 block: inactive; TRPC4 act: inactive; TRPC4 PAM: inactive

What do the screens show for `Cc1ccc(S(=O)(=O)NC(C(=O)Oc2cc3oc(=O)cc(C)c3cc2Cl)C(C)C)cc1` (stereo not drawn)?
TRPC6 inhibitor: inactive; TRPC6 activator: inactive; TRPC4 block: inactive; TRPC4 act: inactive; TRPC4 PAM: 15*

Results for Cc1ccccc1CN(C)C(=O)CNC(=O)c1ccc2ccccc2c1 ?
TRPC6 inhibitor: inactive; TRPC6 activator: inactive; TRPC4 block: inactive; TRPC4 act: inactive; TRPC4 PAM: inactive

Results for CCN(Cc1ccncc1)C(=O)c1cc(COc2ccc(OC)cc2Cl)on1 ?
TRPC6 inhibitor: inactive; TRPC6 activator: inactive; TRPC4 block: inactive; TRPC4 act: inactive; TRPC4 PAM: inactive

What do the screens show for `CCc1cc(Cl)c(OC)c(C(=O)NC[C@@H]2CCCN2CC)c1O`?
TRPC6 inhibitor: inactive; TRPC6 activator: inactive; TRPC4 block: inactive; TRPC4 act: 70*; TRPC4 PAM: inactive

Results for CCCNC(=O)c1nc(C)n(-c2cc(Cl)ccc2Cl)n1 ?
TRPC6 inhibitor: inactive; TRPC6 activator: inactive; TRPC4 block: inactive; TRPC4 act: inactive; TRPC4 PAM: inactive

How did Cc1ccc(N(Cc2ccccc2)C(=O)c2cc(S(=O)(=O)N3CCOCC3)ccc2Cl)cc1 do in these assays?
TRPC6 inhibitor: inactive; TRPC6 activator: inactive; TRPC4 block: inactive; TRPC4 act: inactive; TRPC4 PAM: 10*

How did CCOc1ccc(N(CC(=O)NC2CCCCC2)C(=O)CCC(=O)Nc2cc(C)ccn2)cc1 do in these assays?
TRPC6 inhibitor: inactive; TRPC6 activator: inactive; TRPC4 block: inactive; TRPC4 act: inactive; TRPC4 PAM: inactive

Results for Cc1ccc(Oc2ccccc2NC(=O)CSCC(=O)Nc2cc(C)on2)cc1 ?
TRPC6 inhibitor: inactive; TRPC6 activator: inactive; TRPC4 block: -6*; TRPC4 act: inactive; TRPC4 PAM: inactive
